ChEMBL document CHEMBL1155225, “Investigation of functionally liver selective glucokinase activators for the treatment of type 2 diabetes” (J Med Chem, 2009)
Converted amounts (≈) assume the structure as drawn. The source made the active and inactive calls. The calls are words filed in the database; no cut-off is given here.

Legend:
[1] = biological target: T1, Hexokinase-4 (Rattus norvegicus) (UniProt P17712); test: Activation of glucokinase-mediated of glucose phosphorylation in Sprague-Dawley rat hepatocytes assessed as release of [3H]H2O from [2-3H]glucose at 30 uM after 3 hrs; assay type: cell-based; conditions: Hepatocyte
T1 sequence (whole entry): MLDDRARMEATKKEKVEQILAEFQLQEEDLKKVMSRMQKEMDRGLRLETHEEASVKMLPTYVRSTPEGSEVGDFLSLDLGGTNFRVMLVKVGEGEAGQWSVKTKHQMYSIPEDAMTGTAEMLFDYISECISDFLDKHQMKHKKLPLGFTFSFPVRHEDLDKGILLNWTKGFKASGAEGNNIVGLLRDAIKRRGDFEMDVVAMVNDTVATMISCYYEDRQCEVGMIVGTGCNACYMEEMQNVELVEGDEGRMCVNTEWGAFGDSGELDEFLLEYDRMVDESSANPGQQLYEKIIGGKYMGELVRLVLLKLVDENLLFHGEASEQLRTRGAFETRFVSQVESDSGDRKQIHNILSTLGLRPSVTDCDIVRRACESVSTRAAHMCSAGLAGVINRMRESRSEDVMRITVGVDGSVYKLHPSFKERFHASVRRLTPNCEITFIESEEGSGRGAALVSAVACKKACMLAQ
How it was run: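 Hepatocytes from overnight-fasted male Sprague-Dawley rats by collagenase perfusion, cultured 16-20 h at 37 °C, 5% CO2 in serum-free DMEM with 5 mM glucose plus dexamethasone. Preincubated 3 h at 37 °C in serum-free DMEM, 5 mM glucose, with DMSO or 30 μM compound, then 30 min with [2-3H]glucose. Medium collected into 0.1 M HCl; detritiated glucose (nmol/h per 10^6 cells) as % increase over vehicle; quadruplicate, mean ± SEM, Student's t test.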

[2] = biological target: T2, Hexokinase-4 (Homo sapiens) (UniProt P35557); test: Activation of His-tagged human recombinant liver glucokinase expressed in Escherichia coli BL21 (DE3) assessed as drug level required for half-maximal activation; assay type: single protein
T2 sequence (whole entry): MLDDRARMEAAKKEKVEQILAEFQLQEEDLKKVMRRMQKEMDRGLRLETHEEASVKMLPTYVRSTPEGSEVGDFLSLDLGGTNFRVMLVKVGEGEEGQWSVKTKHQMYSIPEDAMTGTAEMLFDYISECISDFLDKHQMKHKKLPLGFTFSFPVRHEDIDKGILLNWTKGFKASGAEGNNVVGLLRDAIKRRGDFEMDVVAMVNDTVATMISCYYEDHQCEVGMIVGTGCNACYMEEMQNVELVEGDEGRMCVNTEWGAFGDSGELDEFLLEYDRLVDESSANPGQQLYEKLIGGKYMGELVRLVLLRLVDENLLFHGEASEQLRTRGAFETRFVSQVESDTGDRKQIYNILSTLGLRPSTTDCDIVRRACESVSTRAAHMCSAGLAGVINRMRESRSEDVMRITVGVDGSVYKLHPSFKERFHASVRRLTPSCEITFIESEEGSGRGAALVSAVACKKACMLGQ
How it was run: (§1)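 Recombinant human liver GK (aa 17-466), His-tagged, expressed in E. coli BL21 Star (DE3), nickel affinity purified, tag cleaved (GPGSM left), then anion exchange and gel filtration to >95%.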

[3] = Metabolic stability in human liver microsomes assessed as half life; assay type: ADME, Microsome
How it was run: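 Compound incubated at 1 μM with human liver microsomes plus selected cofactors (NADPH, UDPGA); clearance followed at 4 time points as % test compound remaining, giving half-life.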

[4] = Permeability at 5 to 10 uM at pH 4, 6.8 and 8 by PAMPA; conditions: pH 4, 6.8, 8, 10 µM
[5] = Intrinsic solubility in neutral pH by HPLC analysis; assay type: physicochemical
Mus musculus [6] = test: Reduction in glucose excursion in C57BL/6 mouse at 50 mg/kg, po in microemulsion administered 30 mins before glucose challenge measured at 4 hrs postdose by oral glucose tolerance test; assay type: functional, organism-based; design: dose 50 mg/kg; conditions: C57BL6
How it was run: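 C57BL6 mice grouped by matched 0-h plasma glucose; compound given by oral gavage (5 mL/kg) at 50 mg/kg (or 72 mg/kg) in microemulsion (Cremophor RH40, corn oil-monodiglyceride, propylene glycol, ethanol; diluted 2:3 with water) or in water; oral glucose 1 g/kg 30 min later. Blood sampled at 0.5, 1, 2 and 4 h post-dosing for glucose (meter) and insulin; % reduction from control.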

[7] = Aqueous solubility by HPLC analysis; assay type: physicochemical; conditions: buffer
[8] = Aqueous solubility in water by HPLC analysis; assay type: physicochemical
Mus musculus [9] = test: Increase in basal insulin release from beta cells in po dosed C57BL/6 mouse; assay type: functional, organism-based; conditions: C57BL6
[10] = biological target: T2, Hexokinase-4 (Homo sapiens); test: Activation of His-tagged human recombinant liver glucokinase expressed in Escherichia coli BL21 (DE3) assessed as drug level required for half-maximal activation for sigmoid activation curve; how it was run: as §1
Mus musculus [11] = test: Increase in insulin release from beta cells in po dosed C57BL/6 mouse after glucose challenge; assay type: functional, organism-based; conditions: C57BL6
Mus musculus [12] = test: Reduction in glucose excursion in C57BL/6 mouse at 72 mg/kg, po in microemulsion administered 30 mins before glucose challenge measured up to 6 hrs postdose by oral glucose tolerance test; assay type: functional, organism-based; design: dose 72 mg/kg; conditions: C57BL6

Row | SMILES | Activity [1] [%] | Activity [2] [nM] | half-life [3] [min] | logPm [4] | also measured
1 | COc1ccc2nc(NC(=O)C(CC3CCCC3)c3ccc(S(=O)(=O)Nc4cccnc4)cc3)sc2n1 (configuration not stated) | 219 | 323 |  |  | 
2 | COc1ccc2nc(NC(=O)C(CC3CCCC3)c3ccc(S(=O)(=O)NC4CCCCC4)cc3)sc2n1 (configuration not stated) | 78 | 302 | 4.8 | -7 | 
3 | COc1ccc2nc(NC(=O)C(CC3CCCC3)c3ccc(S(=O)(=O)N4CCCCC4)cc3)sc2n1 (configuration not stated) | 230 | 66 | 6.2 | -5.2 | 
4 | CCCCN(CCCC)S(=O)(=O)c1ccc(C(CC2CCCC2)C(=O)Nc2nc3ccc(OC)nc3s2)cc1 (configuration not stated) |  | 181 |  |  | 
5 | COc1ccc2nc(NC(=O)C(CC3CCCC3)c3ccc(S(=O)(=O)NCCC(=O)O)cc3)sc2n1 (configuration not stated) |  | 2810 | 22.6 | -4.3 | solubility [5]: > 570 µg/mL; Activity (Mus musculus [6]): inactive
6 | COc1ccc2nc(NC(=O)C(CC3CCCC3)c3ccc(S(=O)(=O)NCCN(C)C)cc3)sc2n1 (configuration not stated) |  | 117 | 9 | -4.8 | 
7 | CCCC(=O)NS(=O)(=O)c1ccc(C(CC2CCCC2)C(=O)Nc2nc3ccc(OC)nc3s2)cc1 (configuration not stated) [listing 1 of 2 here] |  |  |  |  | Activity (Mus musculus [6]): inactive
8 | COc1ccc2nc(NC(=O)C(CC3CCCC3)c3ccc(S(=O)(=O)N(C)CCO)cc3)sc2n1 (configuration not stated) |  | 147 | 10 | -4.4 | 
9 | CCCN(CCC)S(=O)(=O)c1ccc(C(CC2CCCC2)C(=O)Nc2nc3ccc(OC)nc3s2)cc1 (configuration not stated) |  | 35 |  |  | 
10 | COc1ccc2nc(NC(=O)C(CC3CCCC3)c3ccc(S(=O)(=O)NCc4ccccn4)cc3)sc2n1 (configuration not stated) |  | 180 |  |  | solubility [7]: 10 µg/mL (≈ 18.1 µM)
11 | COc1ccc2nc(NC(=O)C(CC3CCCC3)c3ccc(S(=O)(=O)N4CCOCC4)cc3)sc2n1 (configuration not stated) | 281 | 153 |  |  | 
12 | COc1ccc2nc(NC(=O)C(CC3CCCC3)c3ccc(S(=O)(=O)NC4CCOCC4)cc3)sc2n1 (configuration not stated) |  | 305 | 13.1 | -4.5 | 
13 | O=C(Nc1nc2cccnc2s1)c1ccccc1 | 411 | 489 |  |  | 
14 | COc1ccc2nc(NC(=O)C(CC3CCCC3)c3ccc(S(=O)(=O)NCc4ccccc4)cc3)sc2n1 (configuration not stated) | 32 | 726 |  |  | 
15 | COc1ccc2nc(NC(=O)C(CC3CCCC3)c3ccc(S(=O)(=O)N(C(C)C)C(C)C)cc3)sc2n1 (configuration not stated) |  | 73 |  |  | 
16 | COc1ccc2nc(NC(=O)C(CC3CCCC3)c3ccc(S(=O)(=O)NCc4cccs4)cc3)sc2n1 (configuration not stated) |  | 1450 | 25.3 | -5.1 | 

Row | SMILES | Activity [1] [%] | Activity [2] [nM] | half-life [3] [min] | logPm [4] | also measured
17 | COc1ccc2nc(NC(=O)C(CC3CCCC3)c3ccc(S(=O)(=O)NC4CC4)cc3)sc2n1 (configuration not stated) |  | 266 | 19.5 | -5.2 | 
18 | COc1ccc2nc(NC(=O)C(CC3CCCC3)c3ccc(S(=O)(=O)N(C)Cc4ccccc4)cc3)sc2n1 (configuration not stated) |  | 263 | 26.2 | -5.4 | Activity (Mus musculus [6]): inactive
19 | CCCC(=O)[N-]S(=O)(=O)c1ccc(C(CC2CCCC2)C(=O)Nc2nc3ccc(OC)nc3s2)cc1.[Na+] (configuration not stated) |  |  |  |  | solubility [8]: 26 µg/mL
20 | COc1ccc2nc(NC(=O)C(CC3CCCC3)c3ccc(S(=O)(=O)N(C)Cc4ccco4)cc3)sc2n1 (configuration not stated) | 67 | 109 | 5.1 | -5.1 | 
21 | CCC(=O)[N-]S(=O)(=O)c1ccc(C(CC2CCCC2)C(=O)Nc2nc3ccc(OC)nc3s2)cc1.[Na+] (configuration not stated) |  |  |  |  | solubility [8]: 11 µg/mL
22 | CCN(CC)S(=O)(=O)c1ccc(C(CC2CCCC2)C(=O)Nc2nc3ccc(OC)nc3s2)cc1 (configuration not stated) | 345 | 42 | 5.8 | -5.9 | 
23 | COc1ccc2nc(NC(=O)C(CC3CCCC3)c3ccc(S(=O)(=O)Nc4ccccc4)cc3)sc2n1 (configuration not stated) |  | 583 |  | -3.8 | 
24 | COc1ccc2nc(NC(=O)C(CC3CCCC3)c3ccc(S(=O)(=O)N(C)C)cc3)sc2n1 (configuration not stated) | 221 | 295 | 17.8 | -3.3 | 
25 | COCCNS(=O)(=O)c1ccc(C(CC2CCCC2)C(=O)Nc2nc3ccc(OC)nc3s2)cc1 (configuration not stated) | 85 | 61 | 15.7 | -5 | Activity (Mus musculus [6]): inactive
26 | CCC(=O)NS(=O)(=O)c1ccc(C(CC2CCCC2)C(=O)Nc2nc3ccc(OC)nc3s2)cc1 (configuration not stated) |  |  | 4.8 | -4.1 | 
27 | COc1ccc2nc(NC(=O)C(CC3CCCC3)c3ccc(S(=O)(=O)NCc4cccnc4)cc3)sc2n1 (configuration not stated) | 281 | 377 | < 1.5 | -4.6 | Activity (Mus musculus [6]): inactive
28 | COc1ccc2nc(NC(=O)C(CC3CCCC3)c3ccc(S(=O)(=O)N(C)Cc4nccn4C)cc3)sc2n1 (configuration not stated) |  | 66 | < 1.5 | -4.1 | 
29 | COc1ccc2nc(NC(=O)C(CC3CCCC3)c3ccc(S(=O)(=O)N4CCN(C)CC4)cc3)sc2n1 (configuration not stated) | 498 | 39 | 9.1 | -3.9 | Activity (Mus musculus [9]): inactive; Activity [10]: 11 mM; solubility [7]: 50 µg/mL (≈ 92 µM); Activity (Mus musculus [11]): inactive; Activity (Mus musculus [12]): Active
30 | COc1ccc2nc(NC(=O)C(CC3CCCC3)c3ccc(S(=O)(=O)NCc4ccco4)cc3)sc2n1 (configuration not stated) | 14 | 892 | 290 | -4.9 | Activity (Mus musculus [6]): inactive
31 | COc1ccc2nc(NC(=O)C(CC3CCCC3)c3ccc(S(=O)(=O)NCc4ccncc4)cc3)sc2n1 (configuration not stated) |  | 207 | < 1.5 | -4.3 | solubility [7]: 10 µg/mL (≈ 18.1 µM)
32 | CCCC(=O)NS(=O)(=O)c1ccc(C(CC2CCCC2)C(=O)Nc2nc3ccc(OC)nc3s2)cc1 (configuration not stated) [listing 2 of 2 here] |  |  | 2.2 | -4.4 | 
